Structures are written as SMILES.

This data set is described as follows: Toxicity liver stage against HepG2, at 10uM. In kind it is cell-based. Details: test concentration 10 uM, cell line HepG2-A16-CD81EGFP. Conditions: human, HepG2-A16-CD81EGFP cells; read-out: INHIBITION
The procedure, abridged:
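Uninfected HepG2-A16-CD81EGFP cells, 3 × 10^3 per well, 1536-well, plated on prespotted compound at 10 μM final, parasite-free screening media added to match infected plates; puromycin 10 μM positive, DMSO 0.5% negative; run in parallel with 48 h PbLuc assay at 37 °C, 5% CO2; viability by CellTiter-Glo luminescence, normalized to controls.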
As to `CC(C)(C)NC(=O)COc1ccc(CNCc2ccccn2)cc1`, the cytotoxicity at 10 µM was -11.5%. For the compound `Cc1nn(-c2ccccc2Cl)c(C)c1CCC(=O)NCCS(C)(=O)=O`, the cytotoxicity at 10 µM was 2.78%. To `O=C1CCNc2ccc(F)cc2CN1Cc1ccccc1` belongs -3.03%; to `O=C(CNC(=O)N1CCc2c([nH]c3ccc(Cl)cc23)C1)NC1CCCC1`, -2.91%. Regarding `Cc1cc(-c2nn3c(C4CC4)nnc3s2)on1`, the cytotoxicity at 10 µM is -2.37%.

As to `COCCN(Cc1ccoc1)C(=O)c1c(F)cccc1F`, the cytotoxicity at 10 µM was 10.6%.

In the case of `Cc1nc(-c2cnn(C)c2)nc2c1CN(C(=O)c1cccn1C)CC2`, the cytotoxicity at 10 µM turned out to be 4.87%.

In the case of `O=C1CC2(CCN(c3nncs3)C2)CN1c1cccc(F)c1` (stereo not drawn), the cytotoxicity at 10 µM was -3.36%. In the case of `CO[C@H]1CC[C@H]2[C@H]1OCCN2C(=O)c1ccc(C)nc1`, the cytotoxicity at 10 µM is -141%. To `Cc1cs/c(=N\C(=O)Cn2nc(N3CCC(C)CC3)ccc2=O)[nH]1` belongs 1.34%; to `O=C(NCCC1=CCCCC1)C1CCCN(c2ccc3nncn3n2)C1` (stereo not drawn), 4.01%; to `COc1ccc2nnc(C(=O)NCC3CCCC3)nc2c1`, -3.35%. For `CC(=O)N1CCOC(CCc2cc(-c3c(C)noc3C)ncn2)C1` (stereo not drawn), the cytotoxicity at 10 µM was -1.98%. As for `CCC(=O)N1CCCC1c1n[nH]cc1-c1ccccc1F` (stereo not drawn), the figure is -3.02%; as for `NC(=O)C1(c2cnccn2)CCCN1Cc1ccc(Cl)c(F)c1` (stereo not drawn), -4%; as for `O=C(COC1CCCC1)N1CCC(C(O)c2ccc(F)cc2)CC1` (stereo not drawn), 6.62%. To `COc1ccc(C2CCCN2c2cnc3ccccc3n2)c(OC)c1` (stereo not drawn) belongs 7.54%; to `COc1ccc(Cl)cc1NCC(=O)N(Cc1cccnc1)C1CC1`, 11.8%; to `CC(C)(NCCOc1ccc(CC#N)cc1)c1nccs1`, -3.25%.

Consider `COc1cccc(CN(C)Cc2c(C)noc2C)c1OC`, for which the cytotoxicity at 10 µM was 8.82%. To `CCc1nsc(N2CCOC3(CCCC3)C2)n1` belongs 6.05%; to `CC(=O)N(C)C1CCN(C(=O)NCCc2cc(F)ccc2F)CC1`, -7.76%; to `CCN(C(=O)CN1CCn2c(C)nnc2C1)C1=CCCCC1`, 13.4%. Turning to `Cc1nc(CN2CCC(c3nc4cc(Cl)ccc4o3)CC2)oc1C`, the cytotoxicity at 10 µM is -8.56%. For `O=C(NCc1ccccc1F)N1CCCCC1C1OCCO1` (stereo not drawn), the cytotoxicity at 10 µM was 2.01%. As for `O=C(CCNC(=O)c1cccc(OC(F)F)c1)Nc1cccnc1`, the figure is 0.258%; as for `CCC(NC(=O)NCc1cccc(N(C)C)n1)c1cccs1` (stereo not drawn), 17.9%; as for `CN1CCC(NC(=O)Nc2ccc(Cl)c(F)c2)C1=O` (stereo not drawn), -136%. To `CCC(C)Oc1cc(C(=O)Nc2nccs2)ccn1` (stereo not drawn) belongs -6.19%.

With `CC(CO)NC(=O)c1ccc(NCc2ccc(F)c(F)c2)cc1` (stereo not drawn), the cytotoxicity at 10 µM is -5.89%. To `COCCN1CC=C(c2cccc(OC)c2)CC1` belongs 6.45%; to `CC(CCc1ccccc1)N1CCC(C(=O)Nc2ccccn2)CC1` (stereo not drawn), 13.5%.

Take `Cc1ccc(NC(=O)NCCc2cnn(C)c2)c(N(C)C)n1`: the cytotoxicity at 10 µM turned out to be 13.4%. `O=C(c1ccc2c(c1)[nH]c(=O)n2C1CCCC1)N1CCSCC1`: the cytotoxicity at 10 µM was -42.3%. As for `CCCC(C)NC(=O)c1ccc(-c2ccco2)[nH]c1=O` (stereo not drawn), the figure is -20%.

Regarding `CC(NC1(CNC(=O)CC(C)(C)C)CCOCC1)c1ccccc1` (stereo not drawn), the cytotoxicity at 10 µM came out at 8.57%. Consider `CN(CCNC(=O)N1CCN(Cc2ccon2)CC1)c1ccccc1`, for which the cytotoxicity at 10 µM worked out at 22.2%. To `CCc1nc(CC(=O)Nc2cnn(CC3CCCO3)c2)cs1` (stereo not drawn) belongs -3.11%. Turning to `CCOc1ccc(CN(C)C(=O)NC(C)c2nncn2C)cc1` (stereo not drawn), the cytotoxicity at 10 µM amounted to 8.62%. `Cc1n[nH]c(C2CN(C(=O)CCc3ccsc3)CCO2)n1` (stereo not drawn): the cytotoxicity at 10 µM is -5.15%. For the compound `CN(C)C(=O)Cc1nc(CN2CCCCC2Cn2cccn2)cs1` (stereo not drawn), the cytotoxicity at 10 µM stood at 6.04%. For `NC(=O)c1ccc(CN2CCCC(O)C2)cc1` (stereo not drawn), the cytotoxicity at 10 µM worked out at 0.459%. As for `COCC1CN(C(=O)c2ccc(C)o2)Cc2nccn2C1` (stereo not drawn), the figure is -97.1%. To `COC(=O)c1ccc(C(=O)N2CCCC(Nc3ccc(F)cc3)C2)cc1` (stereo not drawn) belongs 1.34%; to `COCCCC1(CO)CCCN(CCOC)C1` (stereo not drawn), -1.87%; to `CCc1cnc(C)nc1NCCNc1nc(C)cc(=O)[nH]1`, -9.01%. As for `COC1CCCN(CCCc2cn[nH]c2)C1` (stereo not drawn), the figure is 2.24%.

For `Cc1ccc(CN(Cc2ccncc2)C2CCN(C)CC2)s1`, the cytotoxicity at 10 µM is 7.39%.

`O=C(CC1CCc2ccccc21)N1CCC(O)(Cn2ccnc2)CC1` (stereo not drawn): the cytotoxicity at 10 µM stood at 5.01%. Regarding `CO[C@@H]1c2ccccc2C2(CCN(C(=O)CNS(C)(=O)=O)CC2)[C@H]1O`, the cytotoxicity at 10 µM is 11.1%. With `c1ccc(-c2nc(CCNC3CCOC4(CCOCC4)C3)no2)cc1` (stereo not drawn), the cytotoxicity at 10 µM worked out at 4.47%. As for `CC(CN1CCOCC1)NC1CCN(Cc2cccc(O)c2)CC1` (stereo not drawn), the figure is -0.683%; as for `Cc1cccc(C(C(=O)NCCCc2nnc3ccccn23)N(C)C)c1` (stereo not drawn), -7.88%; as for `Cc1nc(CCCNC(=O)C2CC(=O)N(C(C)(C)C)C2)sc1C` (stereo not drawn), -6.86%. As for `CCC(NC(=O)C1CCN(S(C)(=O)=O)CC1)c1ccc(OC)c(OC)c1` (stereo not drawn), the figure is -6.69%; as for `CN(C)C(=O)CN1CCN(Cc2coc(-c3cccc(F)c3)n2)CC1`, -3.16%; as for `Cc1cc(C)n(CC2CCCN2CC(=O)Nc2cc(C(C)C)no2)n1` (stereo not drawn), 0.407%. As for `COc1ccnc(N2CCN(CC(=O)N3CCOC(C)C3)CC2)n1` (stereo not drawn), the figure is -5.4%. Take `CC(C(=O)N1CCCN(c2ccccc2C#N)CC1)n1cccn1` (stereo not drawn): the cytotoxicity at 10 µM was -8.3%. For `COc1ccc(C2=CCN(C(=O)C3CCC3)CC2)cc1`, the cytotoxicity at 10 µM was -13.1%. To `CC(NC(=O)NCCCn1cccn1)c1ccc2c(c1)OCCCO2` (stereo not drawn) belongs -9.13%; to `Cc1nccn1C1CCCN(C(=O)CCCNc2ncccn2)C1` (stereo not drawn), -6.42%; to `Cc1ccc(N2CCCC(NCC(=O)NC(C3CC3)C3CC3)C2)nn1` (stereo not drawn), -2.8%. As for `Cc1nn(C)c(Cl)c1C1CCCN1C(=O)c1cnc[nH]1` (stereo not drawn), the figure is -2.11%. To `Cc1cnn(CCCNC(=O)N2CCCCC(N3CCCC3)C2)c1` (stereo not drawn) belongs -5.97%; to `c1cnc(-c2nc(CNCCn3cccn3)cs2)nc1`, -10.3%.

On to `CC(C(=O)NCCOc1cccc(Cl)c1)n1cncn1` (stereo not drawn), for which the cytotoxicity at 10 µM is -3.53%. To `CCOc1cc(/C=C/c2ncc(C(=O)O)s2)ccc1O` belongs 0.241%. Consider `CS(=O)(=O)NC1CCCN(C(=O)NCc2cccnc2)C1` (stereo not drawn), for which the cytotoxicity at 10 µM was 1.59%.

Take `Cc1noc([C@@H]2C[C@@H]3CCN(CC4CC4)C[C@H]3O2)n1`: the cytotoxicity at 10 µM is -139%. `CCn1nc(C)cc1C(=O)N1CC[C@H](OC)[C@H]2CN(CC3CC3)C[C@H]21`: the cytotoxicity at 10 µM was -133%. Take `Cn1nnc2c1CCN(Cc1ccoc1)C2COCc1ccccc1` (stereo not drawn): the cytotoxicity at 10 µM was -138%. As for `CNC(=O)[C@H]1C[C@H]2OCC[C@H]2N(Cc2cccc3ccccc23)C1`, the figure is 7.67%.

For the origin of these results see ChEMBL document CHEMBL4513216, “Probing the Open Global Health Chemical Diversity Library for Multistage-Active Starting Points for Next-Generation Antimalarials” (ACS Infect Dis, 2020).
